ChEMBL document CHEMBL1154067, “Antiviral and cytotoxic activities of aminoarylazo compounds and aryltriazene derivatives” (Bioorg Med Chem, 2009)
Active and inactive are the calls of the source.

Legend:
[1] = system: Bovine viral diarrhea virus 1; experiment: Antiviral activity against Bovine viral diarrhea virus infected in MDBK cells assessed as inhibition of virus-induced cytopathicity after 3 to 4 days by MTT assay; format: functional, organism-based; conditions: Bovine viral diarrhea virus isolates and strains
[2] = system: Coxsackievirus B2; experiment: Antiviral activity against Coxsackie virus type B2 virus infected in african green monkey Vero-76 cells after 3 days by plaque reduction assay; format: functional, organism-based; conditions: Enterovirus B, Vero 76, 72 h
Method in brief: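 Vero 76 cells seeded at 2 × 10^5 cells/well, grown overnight to confluence at 37 °C in 5% CO2, then infected at 50–100 PFU/well. Unadsorbed virus removed. Overlay of DMEM with 1% inactivated FCS and 0.75% methylcellulose, with or without serial compound dilutions. After 3 days at 37 °C, fixed and stained with crystal violet in PBS/50% ethanol; plaques counted. EC50 is the concentration reducing plaque number by 50%.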

[3] = system: Human immunodeficiency virus 1; experiment: Antiviral activity against HIV1 infected in human MT4 cells assessed as inhibition of virus-induced cytopathicity after 4 days by MTT assay; format: functional, organism-based
[4] = system: Vaccinia virus; experiment: Antiviral activity against Vaccinia virus after 3 days by plaque reduction assay; format: functional, organism-based; conditions: Orthopoxvirus vaccinia
[5] = system: Vesicular stomatitis virus; experiment: Antiviral activity against Vesicular stomatitis virus after 2 days by plaque reduction assay; format: functional, organism-based
[6] = Cytotoxicity against hamster BHK21 cells assessed as reduction in cell viability after 48 to 96 hrs by MTT assay; format: cell-based, Mesocricetus auratus, BHK-21; conditions: bhk-21
Method in brief: (§1)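 Mock-infected cells in maintenance medium, MDBK at 6 × 10^5 and BHK at 1 × 10^6 cells/mL initial density, with or without serial compound dilutions. Run in parallel with antiviral assays. Viability by MTT after 48–96 h at 37 °C, 5% CO2. CC50 = concentration reducing viability 50%.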

[7] = system: Vero; experiment: Cytotoxicity against african green monkey Vero 76 cells by crystal violet staining; format: cell-based; conditions: chlorocebus sabaeus, vero
Method in brief: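 Mock-infected Vero 76 seeded at 4 × 10^5 cells/mL, run in parallel with plaque assays, with or without serial compound dilutions. Cell number of monolayers determined by crystal violet staining. CC50 = concentration reducing viable cell number 50%.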

[8] = system: MT4; experiment: Cytotoxicity against human MT4 cells after 96 hrs by MTT assay; format: cell-based; conditions: mt4, 96 h
Method in brief: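 Exponentially growing mock-infected MT-4 seeded at 1 × 10^5 cells/mL in RPMI-1640 with 10% FCS, penicillin and streptomycin. Incubated with or without serial compound dilutions at 37 °C, 5% CO2. Viability by MTT after 96 h. CC50 = concentration reducing viability 50%.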

[9] = system: Yellow fever virus; experiment: Antiviral activity against Yellow fever virus infected in BHK-21 cells assessed as inhibition of virus-induced cytopathicity after 3 to 4 days by MTT assay; format: functional, organism-based
[10] = system: Human alphaherpesvirus 1; experiment: Antiviral activity against HSV1 infected in Vero-76 cells after 3 days by plaque reduction assay; format: functional, organism-based; conditions: Human alphaherpesvirus 1, Vero 76, 72 h
[11] = system: Poliovirus 1; experiment: Antiviral activity against Human poliovirus 1 strain Sabin after 2 days by plaque reduction assay; format: functional; conditions: for EC50: Enterovirus C, 48 h
[12] = system: Mammalian orthoreovirus 1; experiment: Antiviral activity against Reovirus-1 infected in BHK-21 cells assessed as inhibition of virus-induced cytopathicity after 3 to 4 days by MTT assay; format: functional, organism-based; conditions: Mammalian orthoreovirus 1, BHK-21
Method in brief: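 BHK-21 cells seeded at 5 × 10^4 cells/well, grown overnight to confluent monolayers at 37 °C in 5% CO2, then infected at m.o.i. 0.01 in serum-free medium. One hour later, MEM Earle's with 1% final inactivated FCS added, with or without serial compound dilutions. Viability read by MTT after 3–4 days at 37 °C. EC50 is the concentration giving 50% protection from cytopathogenicity.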

[13] = system: Respiratory syncytial virus; experiment: Antiviral activity against Respiratory syncytial virus A2 infected in Vero-76 cells after 5 days by plaque reduction assay; format: functional, organism-based; conditions: human respiratory syncytial virus, A2, Vero 76, 120 h
[14] = Cytotoxicity against MDBK cells after 48 to 96 hrs by MTT assay; format: cell-based, Bos taurus; conditions: cattle, mdbk; method in brief: as §1

Structure (SMILES) | EC50 [1] [µM] | EC50 [2] [µM] | inhibition [3] | Activity [4] | Activity [5] | CC50 [6] [µM] | CC50 [7] [µM] | CC50 [8] [µM] | EC50 [9] [µM] | EC50 [10] [µM] | EC50 [11] [µM] | EC50 [12] [µM] | EC50 [13] [µM] | CC50 [14] [µM] | Activity [11]
FC(F)(F)c1cccc(N(C[C@@H]2CCCN3CCCC[C@H]23)/N=N/c2ccccc2)c1 | > 22 | > 75 | inactive | inactive | inactive | 40 | 75 | 17 | 23 | > 75 | > 75 | > 40 | > 75 | 22 | –
c1ccc(/N=N/c2ccc(NC[C@@H]3CCCN4CCCC[C@H]34)c3c2CCCC3)cc1 | 30 | > 80 | inactive | inactive | inactive | > 100 | 80 | 100 | ≥ 100 | > 80 | – | > 100 | > 80 | > 100 | inactive
CCCN(CCC)CCSc1n[nH]c2c3ccccc3nc-2n1 | 0.03 | – | – | – | – | – | – | – | – | – | – | – | – | – | –
Fc1ccc(F)c(/N=N/Nc2cc(F)ccc2F)c1 | > 100 | 50 | inactive | inactive | inactive | > 100 | ≥ 100 | ≥ 100 | > 100 | > 100 | > 100 | > 100 | 8 | > 100 | –
Fc1ccc(F)c(/N=N/Nc2cccc(C(F)(F)F)c2)c1 | > 100 | > 80 | inactive | inactive | inactive | > 100 | 80 | > 100 | 80 | > 80 | > 80 | > 100 | 10 | > 100 | –
Fc1ccc(F)c(/N=N/c2ccc(NC[C@@H]3CCCN4CCCC[C@H]34)c3c2CCCC3)c1 | > 64 | > 80 | inactive | inactive | inactive | 38 | 80 | 40 | > 38 | > 80 | – | > 38 | > 80 | 64 | inactive
CN(Cc1ccccc1)/N=N/c1ccccc1 | > 100 | > 100 | inactive | inactive | inactive | > 100 | ≥ 100 | ≥ 100 | > 100 | > 100 | > 100 | > 100 | > 100 | > 100 | –
O=c1cnn([C@@H]2O[C@H](CO)[C@@H](O)[C@H]2O)c(=O)[nH]1 [6-AZAURIDINE] | > 100 | > 20 | – | – | – | > 100 | 20 | – | – | > 20 | > 20 | > 100 | – | > 100 | –
O=[N+]([O-])c1cccc(/N=N/Nc2cccc([N+](=O)[O-])c2)c1 | > 100 | > 100 | inactive | inactive | inactive | > 100 | > 100 | > 100 | > 100 | > 100 | > 100 | > 100 | > 100 | > 100 | –
CN(C)CCCN(/N=N/c1cccc([N+](=O)[O-])c1)c1ccccc1 | > 37 | > 40 | inactive | inactive | inactive | 54 | 40 | 14 | 24 | 30 | > 40 | > 54 | > 40 | 37 | –
Cc1ccc(/N=N/N(CCCN(C)C)c2ccccc2)cc1 | > 100 | > 100 | inactive | inactive | inactive | > 100 | 100 | 18 | > 100 | > 100 | > 100 | > 100 | > 100 | > 100 | –
CN(/N=N/c1ccccc1)c1ccccc1 | > 100 | > 50 | inactive | inactive | inactive | > 100 | 50 | 55 | > 100 | > 50 | > 50 | > 100 | 20 | > 100 | –
Brc1ccc(Cn2ccc3nc(-c4ccccc4)nc-3c2)cc1 | 0.03 | – | – | – | – | – | – | – | – | – | – | – | – | – | –
Cn1c2cc(N3CCN(c4ccccn4)CC3)c(N)cc2c(=O)c2c(O)cc(O)cc21 | 0.6 | – | – | – | – | – | – | – | – | – | – | – | – | – | –
c1ccc(/N=N/Nc2ccccc2)cc1 | > 100 | > 90 | inactive | inactive | inactive | – | – | – | > 100 | > 90 | > 90 | > 100 | ≥ 90 | – | –
NCCCC[C@H](N)C(=O)Nc1cccc(-c2ccc(NC(=O)Nc3nc4ccccc4s3)nc2)c1 | 0.6 | – | – | – | – | – | – | – | – | – | – | – | – | – | –
COc1c(C)c2c(c(O)c1C/C=C(\C)CCC(=O)O)C(=O)OC2 [MYCOPHENOLIC ACID] | > 42 | > 13 | – | – | – | > 100 | ≥ 13 | 0.2 | > 100 | > 13 | > 13 | > 100 | 0.6 | 42 | –
Brc1ccc(/N=N/N2CCCC2)cc1 | – | > 100 | inactive | inactive | inactive | > 100 | ≥ 100 | > 100 | > 100 | > 100 | 51 | > 100 | > 100 | > 100 | –
CN1CCN(/N=N/c2cc(F)ccc2F)CC1 | – | 71 | inactive | inactive | inactive | > 100 | ≥ 100 | > 100 | 50 | 64 | > 100 | 30 | > 100 | > 100 | –
O=[N+]([O-])c1cccc(/N=N/N2CCCCC2)c1 | – | > 83 | inactive | inactive | inactive | > 100 | 83 | > 100 | > 100 | > 83 | > 83 | > 100 | > 83 | > 100 | –
Clc1ccc(/N=N/N2CCCCC2)cc1 | – | > 100 | inactive | inactive | inactive | > 100 | > 100 | > 100 | > 100 | > 100 | > 100 | > 100 | > 100 | > 100 | –
Clc1cccc(/N=N/N2CCCC2)c1 | – | > 100 | inactive | inactive | inactive | > 100 | ≥ 100 | > 100 | > 100 | > 100 | ≥ 100 | > 100 | > 100 | > 100 | –
